ChEMBL document CHEMBL2311425, “Histone deacetylase (HDAC) inhibitors with a novel connecting unit linker region reveal a selectivity profile for HDAC4 and HDAC5 with improved activity against chemoresistant cancer cells” (J Med Chem, 2013)

Assays:
A2780 [1] = experiment: Potentiation of 5 uM cisplatin-induced toxicity in 5 uM cisplatin resistant human A2780 cells at 0.25 uM pretreated for 48 hrs followed by 5 uM cisplatin treatment by MTT assay; format: functional
KYSE-510 [2] = experiment: Potentiation of 0.75 uM cisplatin-induced toxicity in 0.5 uM cisplatin resistant human KYSE-510 cells at 1.5 uM pretreated for 48 hrs followed by 0.5 uM cisplatin treatment by MTT assay; format: functional
In short: (§1)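 Cisplatin-resistant Kyse510 CisR (derived by weekly cycles of cisplatin over 24−30 weeks), grown in RPMI 1640 with 10% FCS at 37 °C, 5% CO₂. Test agent added 48 h before cisplatin, then 72 h further incubation. Viability by MTT (read at 544/690 nm) relative to untreated control wells. Combination index by Chou−Talalay method. Mean of three experiments.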

KYSE-510 [3] = experiment: Potentiation of 0.75 uM cisplatin-induced toxicity in 0.5 uM cisplatin resistant human KYSE-510 cells at 0.25 uM pretreated for 48 hrs followed by 0.5 uM cisplatin treatment by MTT assay; format: functional; in short: as §1
CAL-27 [4] = experiment: Potentiation of 2.5 uM cisplatin-induced toxicity in 1 uM cisplatin resistant human CAL27 cells at 1.5 uM pretreated for 48 hrs followed by 1 uM cisplatin treatment by MTT assay; format: functional
CAL-27 [5] = experiment: Potentiation of 2.5 uM cisplatin-induced toxicity in 1 uM cisplatin resistant human CAL27 cells at 0.5 uM pretreated for 48 hrs followed by 1 uM cisplatin treatment by MTT assay; format: functional
MDA-MB-231 [6] = experiment: Potentiation of 10 uM cisplatin-induced toxicity in 1 uM cisplatin resistant human MDA-MB-231 cells at 1 uM pretreated for 48 hrs followed by 1 uM cisplatin treatment by MTT assay; format: functional
A2780 [7] = experiment: Potentiation of 1 uM cisplatin-induced toxicity in 5 uM cisplatin resistant human A2780 cells at 1 uM pretreated for 48 hrs followed by 5 uM cisplatin treatment by MTT assay; format: functional
KYSE-510 [8] = experiment: Potentiation of 0.5 uM cisplatin-induced toxicity in 0.5 uM cisplatin resistant human KYSE-510 cells at 0.25 uM pretreated for 48 hrs followed by 0.5 uM cisplatin treatment by MTT assay; format: functional
KYSE-510 [9] = experiment: Potentiation of cisplatin-induced toxicity in cisplatin resistant human KYSE-510 cells at 1 uM pretreated for 48 hrs followed by cisplatin treatment by MTT assay; format: functional
In short: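 Resistant sublines pretreated 48 h with 1 μM HDAC inhibitor, then cisplatin over a concentration range for 72 h; MTT viability read at 544/690 nm. Cisplatin IC50 from four-parameter logistic fit of pooled data (≥3 experiments, triplicate); shift factor = IC50 of cisplatin alone divided by IC50 of the combination.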

Histone deacetylase 11 = molecular target: T1, Histone deacetylase 11 (Homo sapiens, UniProt Q96DB2); experiment: Inhibition of human HDAC11 by fluorescence assay
T1 sequence (Q96DB2 whole entry): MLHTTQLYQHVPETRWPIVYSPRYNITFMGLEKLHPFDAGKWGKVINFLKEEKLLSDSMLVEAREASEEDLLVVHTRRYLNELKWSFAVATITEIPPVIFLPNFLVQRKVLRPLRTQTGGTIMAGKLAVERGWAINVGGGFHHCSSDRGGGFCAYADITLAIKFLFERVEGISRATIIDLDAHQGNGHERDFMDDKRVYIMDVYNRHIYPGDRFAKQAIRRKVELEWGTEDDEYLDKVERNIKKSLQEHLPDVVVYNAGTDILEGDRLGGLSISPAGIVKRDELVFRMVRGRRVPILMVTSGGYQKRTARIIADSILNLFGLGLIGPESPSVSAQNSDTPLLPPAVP

Histone deacetylase 2 = Histone deacetylase 2 (Homo sapiens, UniProt Q92769); experiment: Inhibition of human HDAC2 by fluorescence assay
Histone deacetylase [10] = experiment: Inhibition of HDAC in cisplatin sensitive human CAL27 cells after 18 hrs by fluorescence assay; format: cell-based; conditions: cal-27
Histone deacetylase [11] = experiment: Inhibition of HDAC in cisplatin resistant human MDA-MB-231 cells after 18 hrs by fluorescence assay; format: cell-based
A2780 [12] = experiment: Potentiation of 20 uM cisplatin-induced toxicity in 5 uM cisplatin resistant human A2780 cells at 1 uM pretreated for 48 hrs followed by 5 uM cisplatin treatment by MTT assay; format: functional
KYSE-510 [13] = experiment: Potentiation of 8 uM cisplatin-induced toxicity in 0.5 uM cisplatin resistant human KYSE-510 cells at 0.5 uM pretreated for 48 hrs followed by 0.5 uM cisplatin treatment by MTT assay; format: functional
A2780 [14] = experiment: Potentiation of 10 uM cisplatin-induced toxicity in 5 uM cisplatin resistant human A2780 cells at 0.5 uM pretreated for 48 hrs followed by 5 uM cisplatin treatment by MTT assay; format: functional
A2780 [15] = experiment: Potentiation of 10 uM cisplatin-induced toxicity in 5 uM cisplatin resistant human A2780 cells at 0.25 uM pretreated for 48 hrs followed by 5 uM cisplatin treatment by MTT assay; format: functional
KYSE-510 [16] = experiment: Potentiation of 3.16 uM cisplatin-induced toxicity in 0.5 uM cisplatin resistant human KYSE-510 cells at 0.5 uM pretreated for 48 hrs followed by 0.5 uM cisplatin treatment by MTT assay; format: functional
MDA-MB-231 [17] = experiment: Potentiation of 40 uM cisplatin-induced toxicity in 1 uM cisplatin resistant human MDA-MB-231 cells at 1.5 uM pretreated for 48 hrs followed by 1 uM cisplatin treatment by MTT assay; format: functional
A2780 [18] = experiment: Potentiation of 8 uM cisplatin-induced toxicity in 5 uM cisplatin resistant human A2780 cells at 1 uM pretreated for 48 hrs followed by 5 uM cisplatin treatment by MTT assay; format: functional
KYSE-510 [19] = experiment: Potentiation of 1 uM cisplatin-induced toxicity in 0.5 uM cisplatin resistant human KYSE-510 cells at 0.5 uM pretreated for 48 hrs followed by 0.5 uM cisplatin treatment by MTT assay; format: functional
CAL-27 [20] = experiment: Potentiation of 5 uM cisplatin-induced toxicity in 1 uM cisplatin resistant human CAL27 cells at 1.5 uM pretreated for 48 hrs followed by 1 uM cisplatin treatment by MTT assay; format: functional

Chain of Histone deacetylase 2 (Q92769 whole entry): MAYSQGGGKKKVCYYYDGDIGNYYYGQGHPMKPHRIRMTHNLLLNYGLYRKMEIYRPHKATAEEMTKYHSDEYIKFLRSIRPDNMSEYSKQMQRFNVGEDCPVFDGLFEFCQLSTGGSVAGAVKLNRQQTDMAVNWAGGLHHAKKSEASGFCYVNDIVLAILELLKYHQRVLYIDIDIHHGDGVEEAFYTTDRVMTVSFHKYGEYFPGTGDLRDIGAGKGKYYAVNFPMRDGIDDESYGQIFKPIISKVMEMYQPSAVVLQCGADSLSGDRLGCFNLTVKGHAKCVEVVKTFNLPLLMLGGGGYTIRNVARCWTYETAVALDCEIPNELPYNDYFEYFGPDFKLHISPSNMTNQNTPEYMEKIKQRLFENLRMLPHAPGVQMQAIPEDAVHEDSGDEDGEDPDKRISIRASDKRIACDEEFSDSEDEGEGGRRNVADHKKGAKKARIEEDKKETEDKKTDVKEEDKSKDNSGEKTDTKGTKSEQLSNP

## Cc1cc(C)cc(C(=O)NOCCCCCC(=O)NO)c1
A2780 [1]
  Activity: Dose-dependent effect
  fractional inhibitory concentration index (FICI): 0.85
KYSE-510 [2]
  Activity: Dose-dependent effect
  fractional inhibitory concentration index (FICI): 0.05
KYSE-510 [3]
  Activity: Dose-dependent effect
  fractional inhibitory concentration index (FICI): 0.1
CAL-27 [4]
  Activity: Dose-dependent effect
  fractional inhibitory concentration index (FICI): 0.34
CAL-27 [5]
  Activity: Dose-dependent effect
MDA-MB-231 [6]
  Activity: Dose-dependent effect
  fractional inhibitory concentration index (FICI): 0.85
A2780 [7]
  Activity: Dose-dependent effect
  fractional inhibitory concentration index (FICI): 0.82
KYSE-510 [8]
  Activity: Dose-dependent effect
  fractional inhibitory concentration index (FICI): 0.18
KYSE-510 [9]
  Activity: Dose-dependent effect
  fold change (FC): 18.8
Histone deacetylase 11
  IC50: 852 nM
Histone deacetylase 2
  IC50: 881 nM
Histone deacetylase [10]
  IC50: 360 nM
Histone deacetylase [11]
  IC50: 410 nM
A2780 [12]
  Activity: Dose-dependent effect
  fractional inhibitory concentration index (FICI): 0.49
KYSE-510 [13]
  Activity: Dose-dependent effect
  fractional inhibitory concentration index (FICI): 0.16
A2780 [14]
  Activity: Dose-dependent effect
  fractional inhibitory concentration index (FICI): 0.69
A2780 [15]
  Activity: Dose-dependent effect
  fractional inhibitory concentration index (FICI): 0.78
KYSE-510 [16]
  Activity: Dose-dependent effect
  fractional inhibitory concentration index (FICI): 0.09
MDA-MB-231 [17]
  Activity: Dose-dependent effect
  fractional inhibitory concentration index (FICI): 0.84
A2780 [18]
  Activity: Dose-dependent effect
  fractional inhibitory concentration index (FICI): 0.59
KYSE-510 [19]
  Activity: Dose-dependent effect
  fractional inhibitory concentration index (FICI): 0.08
CAL-27 [20]
  Activity: Dose-dependent effect
  fractional inhibitory concentration index (FICI): 0.22
